Measurements published in ChEMBL document CHEMBL5678798 (Clin Cancer Res, 2009).
The source made the active and inactive calls. The calls are words filed in the database; no cut-off is given here.

Legend:
[1] = target: Proto-oncogene tyrosine-protein kinase Src (Homo sapiens, UniProt P12931); test: Inhibition of SRC1 (unknown origin)
KMS-12-BM = test: Antiproliferative activity against human KMS-12-BM cells assessed as reduction in cell viability after 72 hrs by CellTiter-Glo assay; format: functional, cell-based
Method in brief: (§1)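 Cells seeded in 96-well plates, left overnight at 37°C, then exposed to a range of test concentrations for 72 h. Viability read by CellTiter-Glo luminescence; IC50 from four-parameter curve fit. Lines kept at 37°C, 5% CO2, in recommended growth medium.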

Homo sapiens = species on record: Homo sapiens; test: Inhibition of N-terminal GST-tagged recombinant human MAPK1 expressed in Escherichia coli at 3 uM by filter binding assay relative to control
Method in brief: (§2)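 Outsourced single-concentration screen in a commercial panel of 233 protein kinases, run as radiometric filter-binding activity assays. Test agent was tested at 0.3 or 3 µmol/L, as given in each line, from a 10 mmol/L DMSO stock. Activity is expressed as percent inhibition relative to control.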

[2] = target: Insulin receptor-related protein (Homo sapiens, UniProt P14616); test: Inhibition of N-terminal 6His-tagged recombinant human IRR (944 to 1266 residues) expressed in baculovirus infected Sf21 cells by filter binding assay
[3] = target: Calcium/calmodulin-dependent protein kinase type IV (Homo sapiens) (UniProt Q16566); test: Inhibition of C-terminal His6-tagged recombinant full length human CaMKIV expressed in baculovirus infected Sf21 cells at 3 uM by filter binding assay relative to control
Method in brief: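 KinaseProfiler panel of 233 kinases: radiometric filter-binding activity assays with compound at 0.3 or 3 µmol/L. Read-out is percent inhibition.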

MOLP-8 = test: Antiproliferative activity against human MOLP8 cells assessed as reduction in cell viability after 72 hrs by CellTiter-Glo assay; format: functional, cell-based; settings: MOLP-8, 72 h; method in brief: as §1
NCI-H929 = test: Induction of cell cycle arrest in human NCI-H929 cells assessed as cells accumulation at G2 phase at 1 umol/L incubated for 48 hrs by propidium iodide staining based flow cytometric analysis (reference value: 33%); format: functional; settings: dose 1 µmol/L, at 1 µM
Method in brief: (§3)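 COLO 205, MCF-7 or NCI-H929 cells seeded in 96-well plates overnight at 37°C, then exposed to DMSO or increasing compound concentrations for 24 or 48 h. Fixed and stained with propidium iodide (Vindelov method), then analysed by flow cytometry for sub-G1, G1, S and G2-M fractions. Experiment repeated twice.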

MCF7 = test: Induction of cell cycle arrest in human MCF7 cells assessed as cells accumulation at S phase at 1 umol/L incubated for 48 hrs by propidium iodide staining based flow cytometric analysis (reference value: 10%); format: functional; settings: dose 1 µmol/L, at 1 µM; method in brief: as §3
[4] = target: Tyrosine-protein kinase Yes (Homo sapiens) (UniProt P07947); test: Inhibition of N-terminal His6 tagged recombinant full-length human Yes expressed in baculovirus infected Sf21 cells at 3 uM by filter binding assay relative to control; method in brief: as §2
Sequence of Tyrosine-protein kinase Yes (Homo sapiens) (P07947 2-543 limits assumed): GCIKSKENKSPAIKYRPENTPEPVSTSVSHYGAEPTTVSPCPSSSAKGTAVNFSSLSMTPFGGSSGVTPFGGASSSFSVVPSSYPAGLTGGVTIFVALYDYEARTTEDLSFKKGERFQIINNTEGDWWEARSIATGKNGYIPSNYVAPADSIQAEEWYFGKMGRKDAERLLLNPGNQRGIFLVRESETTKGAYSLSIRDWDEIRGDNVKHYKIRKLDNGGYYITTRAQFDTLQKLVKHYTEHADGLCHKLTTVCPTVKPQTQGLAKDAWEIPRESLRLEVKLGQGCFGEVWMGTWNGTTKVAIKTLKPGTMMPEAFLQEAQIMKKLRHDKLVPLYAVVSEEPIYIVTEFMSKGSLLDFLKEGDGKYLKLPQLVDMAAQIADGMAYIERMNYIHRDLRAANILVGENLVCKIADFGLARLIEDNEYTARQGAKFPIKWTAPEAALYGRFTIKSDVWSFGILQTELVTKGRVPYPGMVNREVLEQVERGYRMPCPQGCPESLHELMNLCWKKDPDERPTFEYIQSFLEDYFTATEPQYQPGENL

[5] = Toxicity in nu/nu CD-1 mouse xenografted with human COLO 205 cells assessed as reduction in body weight at 30 mg/kg, po for 21 days relative to control; parameters: scale not given: the % may be the effect or the level left; settings: in vivo, 504 h
[6] = Inhibition of p70S6K (unknown origin); parameters: species or system Homo sapiens
Activin receptor type-2B = Activin receptor type-2B (Homo sapiens, UniProt Q13705); test: Inhibition of ActRIIB (unknown origin)
Sequence of Activin receptor type-2B (Q13705 whole entry): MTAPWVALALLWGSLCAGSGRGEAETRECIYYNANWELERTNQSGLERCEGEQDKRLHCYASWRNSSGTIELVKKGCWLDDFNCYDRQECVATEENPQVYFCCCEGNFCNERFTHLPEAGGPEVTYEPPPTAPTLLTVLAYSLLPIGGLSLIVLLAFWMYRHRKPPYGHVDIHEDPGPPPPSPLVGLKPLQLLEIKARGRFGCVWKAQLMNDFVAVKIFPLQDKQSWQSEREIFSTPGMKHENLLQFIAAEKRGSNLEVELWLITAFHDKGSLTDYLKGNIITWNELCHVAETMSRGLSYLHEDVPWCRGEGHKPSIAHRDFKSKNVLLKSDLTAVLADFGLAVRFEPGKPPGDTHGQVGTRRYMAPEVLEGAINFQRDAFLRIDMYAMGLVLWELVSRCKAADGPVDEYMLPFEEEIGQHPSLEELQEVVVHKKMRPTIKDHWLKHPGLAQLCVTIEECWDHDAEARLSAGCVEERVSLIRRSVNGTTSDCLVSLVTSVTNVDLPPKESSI

[7] = target: Protein-tyrosine kinase 6 (Homo sapiens) (UniProt Q13882); test: Inhibition of N-terminal His6-tagged recombinant full-length human BRK expressed in baculovirus infected Sf21 cells at 3 uM by filter binding assay relative to control
[8] = target: FKBP12A/mTOR (Homo sapiens) (UniProt P62942+P42345); test: Inhibition of human mTOR/FKBP12 at 3 uM by filter binding assay relative to control; format: protein-complex assay
Sequence of FKBP12A/mTOR (Homo sapiens) (P62942 2-108 limits assumed, other chains not shown): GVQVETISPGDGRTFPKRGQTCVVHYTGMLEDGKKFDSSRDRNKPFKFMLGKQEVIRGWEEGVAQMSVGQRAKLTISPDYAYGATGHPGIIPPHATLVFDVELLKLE

[9] = target: Tyrosine-protein kinase BTK (Homo sapiens, UniProt Q06187); test: Inhibition of N-terminal His6-tagged recombinant full-length human BTK expressed in baculovirus infected Sf21 cells by filter binding assay
[10] = target: Serine/threonine-protein kinase MRCK beta (Homo sapiens) (UniProt Q9Y5S2); test: Inhibition of N-terminal His6-tagged recombinant human MRCKbeta (1 to 473 residues) expressed in baculovirus infected Sf21 cells at 0.3 uM by filter binding assay relative to control
[11] = Antitumor activity against mouse NIH-3T3/LISN cells implanted in nu/nu CD-1 mouse assessed as reduction in tumor growth at 30 mg/kg, po administered twice daily for 21 days relative to control; format: functional; settings: 504 h, time 21 day, read-out: TGI
Method in brief: (§4)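 Exponentially growing cells implanted s.c. in the right flank of 8–10-wk-old female athymic nu/nu CD-1 mice. At 150–200 mm3, block-randomized by tumor size into groups of eight. Oral dosing once or twice daily for 21 d; vehicle 20% sulfobutylether-β-cyclodextrin, pH 3.5. Calipers twice weekly; volume = length×width²/2. Growth inhibition = 100×[1 − treated growth/vehicle growth].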

SK-OV-3 = test: Antiproliferative activity against human SK-OV-3 cells assessed as reduction in cell viability after 72 hrs by CellTiter-Glo assay; format: functional, cell-based; settings: SK-OV-3, 72 h; method in brief: as §1
[12] = Cytotoxicity against human PREC cells assessed as reduction in cell viability after 72 hrs by CellTiter-Glo assay; format: toxicity, cell-based; method in brief: as §1
[13] = target: Ribosomal protein S6 kinase alpha-4 (Homo sapiens, UniProt O75676); test: Inhibition of N-terminal His6-tagged recombinant human MSK2 (2 to end residues) expressed in baculovirus infected Sf21 cells by filter binding assay
[14] = target: LIM domain kinase 1 (Homo sapiens) (UniProt P53667); test: Inhibition of N-terminal 6His-tagged recombinant human LIMK1 (285 to 638 residues) expressed in baculovirus infected Sf21 cells at 3 uM by filter binding assay relative to control; method in brief: as §2
Sequence of LIM domain kinase 1 (Homo sapiens) (P53667 whole entry, looked up, the tested form may be a part): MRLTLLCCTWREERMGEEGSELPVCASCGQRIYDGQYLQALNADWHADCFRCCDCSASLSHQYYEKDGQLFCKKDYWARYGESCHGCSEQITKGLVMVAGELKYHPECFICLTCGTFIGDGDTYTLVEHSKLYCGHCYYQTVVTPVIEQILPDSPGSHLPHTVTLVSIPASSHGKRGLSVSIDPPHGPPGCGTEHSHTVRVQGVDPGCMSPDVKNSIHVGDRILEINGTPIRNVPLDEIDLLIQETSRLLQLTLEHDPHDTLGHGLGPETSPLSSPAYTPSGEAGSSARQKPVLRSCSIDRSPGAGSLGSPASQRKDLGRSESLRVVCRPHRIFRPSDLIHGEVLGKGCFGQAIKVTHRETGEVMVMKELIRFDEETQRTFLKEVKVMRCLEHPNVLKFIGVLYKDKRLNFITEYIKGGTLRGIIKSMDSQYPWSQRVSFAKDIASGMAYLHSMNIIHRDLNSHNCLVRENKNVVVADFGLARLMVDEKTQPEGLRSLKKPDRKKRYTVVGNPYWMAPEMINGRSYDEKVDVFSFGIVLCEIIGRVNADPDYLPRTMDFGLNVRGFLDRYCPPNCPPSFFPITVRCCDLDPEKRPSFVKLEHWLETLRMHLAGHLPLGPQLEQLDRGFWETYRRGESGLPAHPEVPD

[15] = target: Tyrosine-protein kinase Blk (Mus musculus) (UniProt P16277); test: Inhibition of N-terminal His6-tagged recombinant full-length mouse Blk expressed in baculovirus infected Sf21 cells at 0.3 uM by filter binding assay relative to control; method in brief: as §2
Sequence of Tyrosine-protein kinase Blk (Mus musculus) (P16277 whole entry): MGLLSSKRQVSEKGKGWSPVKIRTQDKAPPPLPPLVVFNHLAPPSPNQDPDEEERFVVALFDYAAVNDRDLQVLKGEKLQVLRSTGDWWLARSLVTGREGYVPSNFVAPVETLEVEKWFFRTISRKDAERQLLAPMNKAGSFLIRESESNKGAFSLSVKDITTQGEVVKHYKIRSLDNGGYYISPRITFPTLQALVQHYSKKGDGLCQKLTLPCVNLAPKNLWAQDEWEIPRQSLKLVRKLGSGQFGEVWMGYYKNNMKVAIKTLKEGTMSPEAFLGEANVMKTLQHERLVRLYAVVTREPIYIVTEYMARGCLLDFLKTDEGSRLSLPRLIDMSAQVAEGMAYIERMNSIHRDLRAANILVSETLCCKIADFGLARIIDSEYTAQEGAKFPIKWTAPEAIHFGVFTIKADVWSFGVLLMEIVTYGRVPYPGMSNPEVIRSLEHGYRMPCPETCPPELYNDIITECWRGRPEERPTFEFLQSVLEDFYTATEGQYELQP

COLO 205 = test: Induction of cell cycle arrest in human COLO 205 cells assessed as decrease in cells accumulation at G2/M phase at 0.03 to 10 uM incubated for 24 to 48 hrs by propidium iodide staining based flow cytometric analysis; format: functional; settings: dose 0.03-10 µM, time lower 24.0 hrs, time upper […]; method in brief: as §3
[16] = target: Homeodomain-interacting protein kinase 3 (Homo sapiens) (UniProt Q9H422); test: Inhibition of N-terminal 6His-tagged recombinant human HIPK3 (161 to 562 residues) expressed in baculovirus infected Sf21 cells at 0.3 uM by filter binding assay relative to control; method in brief: as §2
Sequence of Homeodomain-interacting protein kinase 3 (Homo sapiens) (Q9H422 whole entry, looked up, the tested form may be a part): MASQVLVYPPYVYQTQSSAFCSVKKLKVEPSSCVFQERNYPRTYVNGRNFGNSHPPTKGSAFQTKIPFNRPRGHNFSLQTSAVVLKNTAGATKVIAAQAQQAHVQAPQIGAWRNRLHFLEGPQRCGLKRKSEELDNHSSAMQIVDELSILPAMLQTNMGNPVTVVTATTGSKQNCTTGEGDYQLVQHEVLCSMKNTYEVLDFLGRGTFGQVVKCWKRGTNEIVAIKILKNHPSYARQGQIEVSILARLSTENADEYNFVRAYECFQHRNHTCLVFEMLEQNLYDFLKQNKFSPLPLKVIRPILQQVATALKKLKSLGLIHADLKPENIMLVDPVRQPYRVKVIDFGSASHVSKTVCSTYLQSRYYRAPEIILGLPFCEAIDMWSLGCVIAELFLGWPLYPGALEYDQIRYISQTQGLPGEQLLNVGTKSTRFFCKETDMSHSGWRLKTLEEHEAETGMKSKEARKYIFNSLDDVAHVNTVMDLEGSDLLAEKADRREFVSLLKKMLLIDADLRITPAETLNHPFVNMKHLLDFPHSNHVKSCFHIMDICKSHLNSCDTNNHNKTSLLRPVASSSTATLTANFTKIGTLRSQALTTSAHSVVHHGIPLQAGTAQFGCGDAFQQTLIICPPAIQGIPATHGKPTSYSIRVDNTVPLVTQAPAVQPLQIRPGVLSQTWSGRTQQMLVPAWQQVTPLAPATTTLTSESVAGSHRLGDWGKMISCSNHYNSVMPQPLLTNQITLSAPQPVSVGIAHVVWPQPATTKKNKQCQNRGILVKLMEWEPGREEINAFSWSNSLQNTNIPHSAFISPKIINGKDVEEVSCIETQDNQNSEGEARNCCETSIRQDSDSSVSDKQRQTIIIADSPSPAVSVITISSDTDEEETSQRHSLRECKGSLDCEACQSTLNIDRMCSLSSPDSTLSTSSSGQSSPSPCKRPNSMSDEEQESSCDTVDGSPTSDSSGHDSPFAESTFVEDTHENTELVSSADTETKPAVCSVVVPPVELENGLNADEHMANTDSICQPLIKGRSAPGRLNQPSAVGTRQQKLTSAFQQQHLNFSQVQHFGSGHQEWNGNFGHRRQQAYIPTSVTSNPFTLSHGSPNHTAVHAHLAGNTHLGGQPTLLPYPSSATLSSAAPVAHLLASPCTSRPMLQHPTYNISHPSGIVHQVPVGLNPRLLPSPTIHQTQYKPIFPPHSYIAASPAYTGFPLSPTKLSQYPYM

[17] = target: Insulin receptor (Mus musculus) (UniProt P15208); settings: CD-1, dose 30.0 mg/kg, route po, time 21.0 day
Sequence of Insulin receptor (Mus musculus) (P15208 28-748 limits assumed): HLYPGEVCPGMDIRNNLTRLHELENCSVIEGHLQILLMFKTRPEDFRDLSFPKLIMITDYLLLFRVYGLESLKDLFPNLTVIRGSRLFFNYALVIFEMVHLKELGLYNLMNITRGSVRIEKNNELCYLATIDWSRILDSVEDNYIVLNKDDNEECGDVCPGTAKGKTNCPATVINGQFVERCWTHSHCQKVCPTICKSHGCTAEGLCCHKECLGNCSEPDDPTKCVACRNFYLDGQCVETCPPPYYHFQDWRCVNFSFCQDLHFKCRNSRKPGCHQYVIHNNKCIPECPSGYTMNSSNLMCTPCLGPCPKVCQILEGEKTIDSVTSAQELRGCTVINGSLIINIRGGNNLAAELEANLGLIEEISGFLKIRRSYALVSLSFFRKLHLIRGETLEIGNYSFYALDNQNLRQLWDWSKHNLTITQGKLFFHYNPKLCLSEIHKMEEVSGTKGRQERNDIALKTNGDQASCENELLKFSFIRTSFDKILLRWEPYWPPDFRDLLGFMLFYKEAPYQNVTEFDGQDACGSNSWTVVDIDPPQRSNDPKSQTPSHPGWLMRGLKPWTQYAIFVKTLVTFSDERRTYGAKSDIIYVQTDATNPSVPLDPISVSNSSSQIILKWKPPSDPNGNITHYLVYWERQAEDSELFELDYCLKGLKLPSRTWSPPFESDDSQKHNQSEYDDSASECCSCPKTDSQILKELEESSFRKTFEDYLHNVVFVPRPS
Sequence of Insulin receptor (Mus musculus) (P15208 753-1372 limits assumed): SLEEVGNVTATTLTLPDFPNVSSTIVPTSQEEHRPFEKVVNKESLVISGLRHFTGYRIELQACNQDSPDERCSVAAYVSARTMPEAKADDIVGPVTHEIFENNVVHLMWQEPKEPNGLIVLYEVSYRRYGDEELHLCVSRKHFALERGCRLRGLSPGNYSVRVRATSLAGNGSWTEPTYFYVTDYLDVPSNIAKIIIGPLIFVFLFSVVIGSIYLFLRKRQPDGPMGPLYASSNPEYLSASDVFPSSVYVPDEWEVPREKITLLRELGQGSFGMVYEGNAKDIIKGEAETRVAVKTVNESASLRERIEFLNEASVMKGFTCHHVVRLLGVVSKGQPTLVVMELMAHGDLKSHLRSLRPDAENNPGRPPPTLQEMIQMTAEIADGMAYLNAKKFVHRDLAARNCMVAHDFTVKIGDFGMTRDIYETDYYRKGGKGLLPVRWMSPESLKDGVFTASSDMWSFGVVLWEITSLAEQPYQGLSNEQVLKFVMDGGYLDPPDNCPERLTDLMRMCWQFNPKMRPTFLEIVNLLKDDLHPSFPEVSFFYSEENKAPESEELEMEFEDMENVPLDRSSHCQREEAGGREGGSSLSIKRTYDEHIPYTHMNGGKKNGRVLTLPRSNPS

[18] = Antitumor activity against mouse NIH-3T3/LISN cells implanted in nu/nu CD-1 mouse assessed as reduction in tumor growth at 30 mg/kg, po for 21 days relative to control; format: functional; settings: 504 h, time 21 day, read-out: TGI; method in brief: as §4

## CCc1cc(Nc2nccc(-c3c(-c4ccc(OC)c(C(=O)Nc5c(F)cccc5F)c4)nc4ccccn34)n2)c(OC)cc1N1CCC(N2CCN(S(C)(=O)=O)CC2)CC1
[1]
  IC50: > 10000 nM
KMS-12-BM
  IC50: 113 nM
Homo sapiens
  inhibition: -10%
[2]
  IC50: 488 nM
[3]
  inhibition: 10%
MOLP-8
  IC50: 96 nM
NCI-H929
  Activity: 8%
MCF7
  Activity: 5%
[4]
  inhibition: 27%
[5]
  Activity: 5%
[6]
  IC50: > 10000 nM
Activin receptor type-2B
  IC50: > 10000 nM
[7]
  inhibition: 38%
[8]
  inhibition: 4%
[9]
  IC50: 357 nM
[10]
  inhibition: -10%
[11]
  inhibition in vivo at 30 mg/kg: 98%
SK-OV-3
  IC50: > 20000 nM
[12]
  IC50 at 72 h: 68 nM
[13]
  IC50: 3640 nM
[14]
  inhibition: 18%
[15]
  inhibition: 25%
COLO 205
  Activity: Active
[16]
  inhibition: 1%
[17]
  inhibition: inactive
[18]
  inhibition in vivo at 30 mg/kg: 56%
